Measured values collected from several papers.
Protocols differ between the studies behind these lines.
Medium: plasma

Compound | test system | setting | half-life [min]
COc1ccc([C@@H]2CN(C(=O)[C@@H](O)CO)C[C@@]2(C)[C@@H](C)O)cc1OC1CN(c2ccc(C)cn2)C1 | human | oral, 10 mg, single dose, healthy volunteers | 756
CS(=O)(=O)CCC#N | human | oral, 300 mg, multiple doses, once daily | 1280
CC(C)[C@](O)(c1ccc2cc(OC(F)F)c(OC(F)F)cc2c1)c1c[nH]nn1 | female human | oral, 600 mg, single dose | 504
CO[C@H]1CC[C@H](N2C(=O)CNc3ncc(-c4ccc(C(C)(C)O)nc4)nc32)CC1 | human | oral, 15 mg, patients | 201
CCOc1ccc(Cc2cc([C@@H]3O[C@H](CO)[C@@H](O)[C@H](O)[C@H]3O)ccc2Cl)cc1 | human | oral, 10 mg, multiple doses, steady state, healthy volunteers | 626
COc1ccc(Oc2cc(N(C)CCOc3ccc(CC4SC(=O)NC4=O)cc3)ncn2)cc1 (stereo not drawn) | male human | oral, 0.5 mg, multiple doses, once daily, steady state | 424
CC(C)(O)c1ccccc1-c1ccc2[nH]c(/C=C/c3ccc(C(F)(F)F)cc3)nc2c1 | male human | oral, 2 mg, single dose, fasted, healthy volunteers | 2870
Cc1cc(Nc2ncc(Cl)c(Nc3ccccc3S(=O)(=O)C(C)C)n2)c2c(c1C1CCN(C)CC1)C[C@@H](C)O2 | human | oral, 160 mg, single dose, fed | 2080
O=C(/C=C/c1cccc(S(=O)(=O)Nc2ccccc2)c1)NO | human | intravenous, 2000 mg/m², patients | 85
COc1cc(C(=O)NC2CCN(C)CC2)c(F)cc1Nc1ncc(C(F)(F)F)c(Oc2cccc3c2C(=O)N(C)C3)n1 | human | oral, 10 mg, multiple doses, once daily, patients | 1550
O=C(Nc1c(Cl)cncc1Cl)c1ccc(OC(F)F)c(OCC2CC2)c1 | human | oral, 0.375 mg, single dose | 1180
Cc1nc(-c2cn3c(n2)-c2ccc(-c4cnn(C(C)(C)C(N)=O)c4)cc2OCC3)n(C(C)C)n1 | human | oral, 6 mg, patients | 1340
CO[C@H]1/C=C\C=C(/C)C(=O)NC2=CC(=O)C(NCCN(C)C)=C(C[C@@H](C)C[C@H](OC)[C@H](O)[C@@H](C)/C=C(\C)[C@@H]1OC(N)=O)C2=O | human | intravenous, 27 mg/m², patients, infusion | 1350
CO[C@@H]1[C@H](OC(=O)N2CC(CCN3CCOCC3)C2)CC[C@]2(CO2)[C@H]1[C@@]1(C)O[C@@H]1CC=C(C)C | human | subcutaneous, 0.2 mg, single dose, healthy volunteers | 29.4
CC(C)(O)c1cc(Nc2cc(Oc3cn(C4CC4)nc3C3CCOCC3)ccn2)ccn1 | human | oral, patients | 402
Nc1cc(C(F)(F)F)c(-c2cc(N3CCOCC3)nc(N3CCOCC3)n2)cn1 | human | oral, 25 mg/day, patients | 2210
CC(C)(Sc1ccncc1-c1ccc(C#N)c2ccccc12)C(=O)O | male human | oral, 5 mg, single dose, fed, healthy volunteers | 762
c1cnc2ccc(Nc3nc(NC4CC4)c4nc[nH]c4n3)cc2c1 | human | oral, 400 mg/m², patients | 216
CC(C)(C)N/[N+]([O-])=N/OC1CCN(c2ccc(C#N)cn2)CC1 | male human | oral, single dose, healthy volunteers | 2760 to 4680
Cn1cc(-c2ccc(S(=O)(=O)[C@@H]3C[C@@H](C(=O)NC4(C#N)CC4)N(C(=O)C4(C(F)(F)F)CC4)C3)c(C(F)(F)F)c2)cn1 | human | oral, 100 mg, single dose, fed, healthy volunteers | 528
C#C[C@]1(COP(=O)(O)OP(=O)(O)OP(=O)(O)O)O[C@@H](n2cnc3c(N)nc(F)nc32)C[C@@H]1O | human | oral, 15 mg, single dose | 9660
Cc1nc(C(=O)NCC(=O)O)c(O)c2ccc(Oc3ccccc3)cc12 | human | oral, 100 mg, single dose, healthy volunteers | 703
C[C@@H](Nc1cc(F)cc(F)c1)c1cc(C(=O)N(C)C)cc2c(=O)cc(N3CCOCC3)oc12 | human | oral, 60 mg, patients | 312
NS(=O)(=O)NCCNc1nonc1C(=NO)Nc1ccc(F)c(Br)c1 | human | oral, 700 mg, multiple doses, twice daily, steady state, patients | 180
CC(C)n1cc(C#N)c2cc(-n3cc(C(=O)O)cn3)ccc21 | human | oral, 50 mg, single dose, fasted, healthy volunteers | 426
O=c1c(O)c(-c2ccc(O)c(O)c2)oc2cc(O)cc(O)c12 | human | oral, 500 mg, single dose, fasted, healthy volunteers | 376
CCNCCCNC/C=C\CNCCCNCC | human | intravenous, 50 mg, patients, infusion | 10.8
C[C@@H](c1ccc2nccn2c1)n1nnc2ncc(-c3cnn(C)c3)nc21 | human | oral, 600 mg | 426
COCCOc1cnc2ccn([C@H](C)c3nnc4c(F)cc(-c5cnn(C)c5)cn34)c(=O)c2c1 | human | oral, 300 mg, multiple doses, once daily, patients | 582
CN(C)Cc1ccc(S(=O)(=O)n2ccc(/C=C/C(=O)NO)c2)cc1 | human | oral, patients | ~240
